From ChEMBL document CHEMBL3272012, “5-(Tetradecyloxy)-2-furancarboxylic acid and related hypolipidemic fatty acid-like alkyloxyarylcarboxylic acids” (J Med Chem, 1977)

Columns and labels:
Rattus norvegicus [1] = assay: Hypolipidemic activity in Wistar rat assessed as reduction in plasma triglyceride level at 415 umol/kg/day administered through diet for 4 days; format: functional; details: 96 h
How it was run: (§1)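 Young male Wistar rats (initial weight 170-190 g), groups of six, fed compound mixed into Purina Lab Chow ad libitum for 4 or 10 days; daily dose calculated from food consumption and body weight. Bled by cardiac puncture; plasma cholesterol and triglycerides by automated procedures; percent reduction versus simultaneous untreated controls, Student's t test.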

Rattus norvegicus [2] = assay: Hypolipidemic activity in Wistar rat assessed as reduction in plasma cholesterol level at 415 umol/kg/day administered through diet for 4 days; format: functional; details: 96 h
How it was run: (§2)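 Young male Wistar rats, 170-190 g at start, in groups of six, given compound mixed into Purina Lab Chow ad libitum for 4 or 10 days as stated. Daily dose was calculated from food consumption and body weight. Plasma was taken by cardiac puncture at the end and cholesterol measured by automated procedure. Results are % reduction versus a concurrent untreated control group, with Student's t test.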

Rattus norvegicus [3] = assay: Increase in cholesterol level in Wistar rat liver at 415 umol/kg/day administered through diet for 4 days; format: ADME, organism-based; details: in vivo, po, 96 h
Rattus norvegicus [4] = assay: Increase in liver weight in Wistar rat at 415 umol/kg/day administered through diet for 4 days; format: ADME, organism-based; details: in vivo, po, 96 h
How it was run: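 Male Wistar rats (170-190 g initial), groups of six, dosed via diet ad libitum for 4 or 10 days, daily dose from food consumption. Liver wet weight measured, expressed as g/100 g final body weight, compared with untreated controls run simultaneously.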

Rattus norvegicus [5] = assay: Hypolipidemic activity in Wistar rat assessed as reduction in plasma triglyceride level at 509 umol/kg/day administered through diet for 4 days; format: functional; details: 96 h
Rattus norvegicus [6] = assay: Hypolipidemic activity in Wistar rat assessed as reduction in plasma cholesterol level at 509 umol/kg/day administered through diet for 4 days; format: functional; details: 96 h
How it was run: (§3)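 Young male Wistar rats, 170-190 g initial weight, groups of six, given compound mixed thoroughly into Purina Lab Chow ad libitum for 4 or 10 days as stated. Daily dose calculated from food consumption and body weight. Bled by cardiac puncture at end of treatment; plasma cholesterol measured by automated procedure. Expressed as percent reduction versus simultaneous untreated control group; Student's t test.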

Rattus norvegicus [7] = assay: Increase in cholesterol level in Wistar rat liver at 509 umol/kg/day administered through diet for 4 days; format: ADME, organism-based; details: in vivo, po, 96 h
Rattus norvegicus [8] = assay: Increase in liver weight in Wistar rat at 509 umol/kg/day administered through diet for 4 days; format: ADME, organism-based; details: in vivo, po, 96 h
Rattus norvegicus [9] = assay: Hypolipidemic activity in Wistar rat assessed as reduction in plasma triglyceride level at 425 umol/kg/day administered through diet for 10 days; format: functional; details: 240 h
Rattus norvegicus [10] = assay: Hypolipidemic activity in Wistar rat assessed as reduction in plasma cholesterol level at 425 umol/kg/day administered through diet for 10 days; format: functional; details: 240 h; how it was run: as §3
Rattus norvegicus [11] = assay: Increase in cholesterol level in Wistar rat liver at 425 umol/kg/day administered through diet for 10 days; format: ADME, organism-based; details: in vivo, po, 240 h
Rattus norvegicus [12] = assay: Increase in liver weight in Wistar rat at 425 umol/kg/day administered through diet for 10 days; format: ADME, organism-based; details: in vivo, po, 240 h
Rattus norvegicus [13] = assay: Hypolipidemic activity in Wistar rat assessed as reduction in plasma triglyceride level at 472 umol/kg/day administered through diet for 4 days; format: functional; details: 96 h
Rattus norvegicus [14] = assay: Hypolipidemic activity in Wistar rat assessed as reduction in plasma cholesterol level at 472 umol/kg/day administered through diet for 4 days; format: functional; details: 96 h; how it was run: as §3
Rattus norvegicus [15] = assay: Increase in liver weight in Wistar rat at 472 umol/kg/day administered through diet for 4 days; format: ADME, organism-based; details: in vivo, po, 96 h
Rattus norvegicus [16] = assay: Increase in cholesterol level in Wistar rat liver at 472 umol/kg/day administered through diet for 4 days; format: ADME, organism-based; details: in vivo, po, 96 h
Rattus norvegicus [17] = assay: Hypolipidemic activity in Wistar rat assessed as reduction in plasma triglyceride level at 459 umol/kg/day administered through diet for 10 days; format: functional; details: 240 h
Rattus norvegicus [18] = assay: Hypolipidemic activity in Wistar rat assessed as reduction in plasma cholesterol level at 459 umol/kg/day administered through diet for 10 days; format: functional; details: 240 h; how it was run: as §3
Rattus norvegicus [19] = assay: Increase in liver weight in Wistar rat at 459 umol/kg/day administered through diet for 10 days; format: ADME, organism-based; details: in vivo, po, 240 h
Rattus norvegicus [20] = assay: Increase in cholesterol level in Wistar rat liver at 459 umol/kg/day administered through diet for 10 days; format: ADME, organism-based; details: in vivo, po, 240 h
Rattus norvegicus [21] = assay: Hypolipidemic activity in Wistar rat assessed as reduction in plasma triglyceride level at 538 umol/kg/day administered through diet for 10 days; format: functional; details: 240 h
Rattus norvegicus [22] = assay: Hypolipidemic activity in Wistar rat assessed as reduction in plasma cholesterol level at 538 umol/kg/day administered through diet for 10 days; format: functional; details: 240 h; how it was run: as §3
Rattus norvegicus [23] = assay: Increase in cholesterol level in Wistar rat liver at 538 umol/kg/day administered through diet for 10 days; format: ADME, organism-based; details: in vivo, po, 240 h
Rattus norvegicus [24] = assay: Increase in liver weight in Wistar rat at 538 umol/kg/day administered through diet for 10 days; format: ADME, organism-based; details: in vivo, po, 240 h
Rattus norvegicus [25] = assay: Hypolipidemic activity in Wistar rat assessed as reduction in plasma triglyceride level at 640 umol/kg/day administered through diet for 10 days; format: functional; details: 240 h
Rattus norvegicus [26] = assay: Hypolipidemic activity in Wistar rat assessed as reduction in plasma cholesterol level at 640 umol/kg/day administered through diet for 10 days; format: functional; details: 240 h; how it was run: as §1
Rattus norvegicus [27] = assay: Increase in cholesterol level in Wistar rat liver at 640 umol/kg/day administered through diet for 10 days; format: ADME, organism-based; details: in vivo, po, 240 h
Rattus norvegicus [28] = assay: Increase in liver weight in Wistar rat at 640 umol/kg/day administered through diet for 10 days; format: ADME, organism-based; details: in vivo, po, 240 h
Rattus norvegicus [29] = assay: Hypolipidemic activity in Wistar rat assessed as reduction in plasma triglyceride level at 339 umol/kg/day administered through diet for 4 days; format: functional; details: 96 h
How it was run: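 Young male Wistar rats (170-190 g initial weight), groups of six, were fed compound mixed into lab chow ad libitum for 4 or 10 days alongside an untreated control group. Daily dose was calculated from food consumption and body weight. Rats were bled by cardiac puncture, and plasma triglyceride was measured by automated procedure. Results are expressed as percent reduction from simultaneous controls, with Student's t test.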

Rattus norvegicus [30] = assay: Hypolipidemic activity in Wistar rat assessed as reduction in plasma cholesterol level at 339 umol/kg/day administered through diet for 4 days; format: functional; details: 96 h; how it was run: as §2
Rattus norvegicus [31] = assay: Increase in liver weight in Wistar rat at 339 umol/kg/day administered through diet for 4 days; format: ADME, organism-based; details: in vivo, po, 96 h
Rattus norvegicus [32] = assay: Increase in cholesterol level in Wistar rat liver at 339 umol/kg/day administered through diet for 4 days; format: ADME, organism-based; details: in vivo, po, 96 h

CCCCCCCCCCCCCCCc1ccc(C(=O)O)cc1
inhibition in vivo at 415 µmol/kg (Rattus norvegicus [1]): 58%
inhibition in vivo at 415 µmol/kg (Rattus norvegicus [2]): 27%
Activity (Rattus norvegicus [3]): 13%
Activity (Rattus norvegicus [4]): 4%

CCCCCCCCCCCCCCOc1ccc(C)cc1
inhibition in vivo at 509 µmol/kg (Rattus norvegicus [5]): 30%
inhibition in vivo at 509 µmol/kg (Rattus norvegicus [6]): 0%
Activity (Rattus norvegicus [7]): 0%
Activity (Rattus norvegicus [8]): 10%

CCCCCCCCCCCCCCCCCCCc1ccc(C(=O)O)cc1
inhibition in vivo at 425 µmol/kg (Rattus norvegicus [9]): 2%
inhibition in vivo at 425 µmol/kg (Rattus norvegicus [10]): 8%
Activity (Rattus norvegicus [11]): 0%
Activity (Rattus norvegicus [12]): 10%

CCCCCCCCCCCCCCOc1ccc(CC(=O)OC)cc1
inhibition in vivo at 472 µmol/kg (Rattus norvegicus [13]): 23%
inhibition in vivo at 472 µmol/kg (Rattus norvegicus [14]): 0%
Activity (Rattus norvegicus [15]): 8%
Activity (Rattus norvegicus [16]): 0%

CCCCCCCCCCCCCCOc1ccc(C(N)=O)cc1
inhibition in vivo at 459 µmol/kg (Rattus norvegicus [17]): 0%
inhibition in vivo at 459 µmol/kg (Rattus norvegicus [18]): 3%
Activity (Rattus norvegicus [19]): 0%
Activity (Rattus norvegicus [20]): 0%

CCCCCCCCc1ccc(C(=O)O)cc1
inhibition in vivo at 538 µmol/kg (Rattus norvegicus [21]): 21%
inhibition in vivo at 538 µmol/kg (Rattus norvegicus [22]): 6%
Activity (Rattus norvegicus [23]): 11%
Activity (Rattus norvegicus [24]): 11%

CCCCCCCCCCc1ccc(C(=O)O)cc1
inhibition in vivo at 640 µmol/kg (Rattus norvegicus [25]): 63%
inhibition in vivo at 640 µmol/kg (Rattus norvegicus [26]): 32%
Activity (Rattus norvegicus [27]): 43%
Activity (Rattus norvegicus [28]): 18%

CCCCCCCCCCCCCCCCOc1ccc(C(=O)CC(=O)OC)cc1
inhibition in vivo at 339 µmol/kg (Rattus norvegicus [29]): 57%
inhibition in vivo at 339 µmol/kg (Rattus norvegicus [30]): 32%
Activity (Rattus norvegicus [31]): 18%
Activity (Rattus norvegicus [32]): 2%
